Activity calls are given as the source filed them. Rule as the data show it, unless noted: active = inhibition above about 30%; inactive = the rest.
Experiments:
[1] = Her2 expression decrease, cell viability multiplex – SKBR3 breast tumor cells, AlphaScreen, ATP viability, primary screen (AID 461;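 active = Her2 level under about 52% in both replicate screens, with viability over 70% of control, limit read from the data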;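 as to Her2 level: lower value means less Her2 protein in the cells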;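 as to viability: percent of carrier control wells set as 100% viability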); conditions: SKBR3 Her2 protein level, 18-24 h, measured here: SKBR3 viability, ATP luminescence, at 10 µM
[2] = target: Receptor tyrosine-protein kinase erbB-2 (Homo sapiens) (UniProt P04626); assay: as above; conditions: 18-24 h, at 10 µM, stronger effect = lower value
Chain of Receptor tyrosine-protein kinase erbB-2 (Homo sapiens) (P04626 whole entry, looked up): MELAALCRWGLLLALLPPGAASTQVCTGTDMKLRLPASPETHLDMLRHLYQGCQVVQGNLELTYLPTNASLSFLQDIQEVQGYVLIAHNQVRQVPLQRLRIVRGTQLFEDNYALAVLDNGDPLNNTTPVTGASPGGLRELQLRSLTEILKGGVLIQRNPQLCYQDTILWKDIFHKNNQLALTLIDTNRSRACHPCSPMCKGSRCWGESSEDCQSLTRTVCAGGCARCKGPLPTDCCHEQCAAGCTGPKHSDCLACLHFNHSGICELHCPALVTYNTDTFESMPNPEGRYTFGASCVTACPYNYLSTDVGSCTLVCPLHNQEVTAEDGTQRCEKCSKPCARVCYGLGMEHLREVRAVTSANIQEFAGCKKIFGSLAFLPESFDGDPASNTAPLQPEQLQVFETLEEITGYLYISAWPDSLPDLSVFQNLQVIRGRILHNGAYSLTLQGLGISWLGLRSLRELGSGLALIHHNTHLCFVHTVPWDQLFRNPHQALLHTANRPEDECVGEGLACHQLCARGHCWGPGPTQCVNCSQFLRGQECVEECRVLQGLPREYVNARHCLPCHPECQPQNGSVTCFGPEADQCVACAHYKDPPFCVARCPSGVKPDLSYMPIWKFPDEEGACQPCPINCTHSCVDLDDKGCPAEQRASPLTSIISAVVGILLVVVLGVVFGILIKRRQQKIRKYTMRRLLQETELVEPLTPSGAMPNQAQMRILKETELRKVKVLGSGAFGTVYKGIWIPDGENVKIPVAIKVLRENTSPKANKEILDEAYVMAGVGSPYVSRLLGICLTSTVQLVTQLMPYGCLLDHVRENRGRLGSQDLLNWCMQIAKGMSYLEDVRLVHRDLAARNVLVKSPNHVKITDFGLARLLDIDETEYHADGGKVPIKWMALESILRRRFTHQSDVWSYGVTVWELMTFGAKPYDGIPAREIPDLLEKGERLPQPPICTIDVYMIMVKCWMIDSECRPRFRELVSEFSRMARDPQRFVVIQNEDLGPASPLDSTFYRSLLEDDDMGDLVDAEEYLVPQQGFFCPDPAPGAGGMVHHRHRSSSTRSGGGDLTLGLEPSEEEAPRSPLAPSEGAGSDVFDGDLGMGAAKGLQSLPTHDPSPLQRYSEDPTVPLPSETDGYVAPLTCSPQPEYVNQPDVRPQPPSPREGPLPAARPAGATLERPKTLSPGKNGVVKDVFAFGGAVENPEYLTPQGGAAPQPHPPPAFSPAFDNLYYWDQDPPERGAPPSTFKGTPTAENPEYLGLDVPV

[3] = reduced viability of SK-BR-3 breast cancer cells – cell-based, 24 h, human, pilot screen (AID 572;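 active = viability at or below 10% of carrier control in both of two separate runs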;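 also: compound exposure lasted between 18 and 24 h rather than exactly 24 h; 100% = carrier-treated control wells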); conditions: SK-BR-3 viability, CellTiter-Glo luminescence, at 10 µM, stronger effect = lower value
[4] = HUVEC growth inhibition – cell-based, human, primary screen (AID 575;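 active = viability at or below 30% in both replicate assays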;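 also: 100% = median of untreated cell wells with 0.1% DMSO on each plate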); conditions: HUVEC proliferation, CellTiter-Glo luminescence, 72 h; at 10 µM; stronger effect = lower value
Summary of the method: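 Test system: primary human umbilical vein endothelial cells; medium: endothelial basal medium with 2% FBS plus growth supplements; dosing: 10 µM compound only; times: 72 h treatment at 37 °C; signal: CTG luminescence; read-out: % viability relative to median vehicle-well signal on each plate; control set: vehicle and MePR control wells; plate: 384-well, collagen-coated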

[5] = H69AR cell proliferation blockers – human, duplicate replicates, primary screen (AID 580;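 active = viability at or under a set limit in both replicates, limit being median viability minus 3 SD, cut at about 48% in these data, passing the limit was not always enough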;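 also: 100% = mean luminescence of untreated wells and 0% = no signal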); conditions: H69AR lung tumor cells viability, ATP luminescence, 72 h; at 10 µM; stronger effect = lower value
[6] = MRP1 drug-resistance reversers in H69AR cells – cell-based, doxorubicin co-treatment, pilot screen (AID 601;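 active = viability loss from added drug above about 55%, and viability with drug at most 40%, in both replicates, limit read from the data, passing the limit was not always enough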); conditions: CellTiter-Glo, 72 h, at 10 µM; for differential viability (reversal): stronger effect = higher value
[7] = yeast transport mutant growth inhibition pilot in 384-well plates, post-Golgi transport modulator project (AID 636; in the data active = inhibition above about 31%); conditions: absorbance 615 nm, about 18 h, stronger effect = higher value
[8] = growth suppression of yeast trafficking mutant, preliminary HTS, modulators of trafficking downstream of Golgi apparatus project, 1536-format plate, OD 615 nm (AID 637); conditions: yeast transport mutant growth, absorbance 615 nm, 18 h; stronger effect = higher value
[9] = H69AR cells + 2 uM doxorubicin, measured here: viability with 2 uM doxorubicin, stronger effect = lower value
[10] = H69AR cells, compound alone cytotoxicity

Row | Compound | viability [1] | Her2 level [2] | viability [3] | viability [4] | viability [5] | differential viability (reversal) ([6]; H69AR cells + 2 uM doxorubicin) | viability [6, 9] | viability [6, 10] | inhibition [7] | inhibition [8]
1 | CCn1c(SCC(=O)N2CCCc3ccccc32)nnc1-c1cccs1 | 85.5% | 72.5% (inactive) | 85.5% (inactive) | 83.3% (inactive) | 87.5% (inactive) | 5.33% (inactive) | 82.2% | 87.5% | -5.87% (inactive) | 0.16% (inactive)
2 | O=C(NCCC1=CCCCC1)N[C@@H](Cc1ccccc1)C(=O)O | 104% | 114% (inactive) | 104% (inactive) | 100% (inactive) | 108% (inactive) | 14.2% (inactive) | 93.5% | 108% | 0.13% (inactive) | 0.16% (inactive)
3 | COC(=O)c1nn(-c2ccc(-c3ccccc3)cc2)cc1O | 94% | 97% (inactive) | 94% (inactive) | 92.6% (inactive) | 89.2% (inactive) | 4.12% (inactive) | 85.1% | 89.2% | -4.27% (inactive) | -8.06% (inactive)
4 | CC1CN(Cc2nc3c(c(=O)[nH]c(=O)n3C)n2CC(N)=O)CC(C)O1 (stereo not given) | 99.5% | 97.5% (inactive) | 99.5% (inactive) | 88.6% (inactive) | 102% (inactive) | 9.96% (inactive) | 92.4% | 102% | 0.51% (inactive) | 0.67% (inactive)
5 | CCCCCc1c(C)nc(Nc2nc(C)c3cc(OC)ccc3n2)[nH]c1=O | 92.5% | 85.5% (inactive) | 92.5% (inactive) | 55.2% (inactive) | 78% (inactive) | 22.3% (inactive) | 55.7% | 78% | -7.7% (inactive) | 11.1% (inactive)
6 | COc1ccc(OC)c(C(=O)COC(=O)c2cc(C)oc2C)c1 | 112% | 71% (inactive) | 112% (inactive) | 62.9% (inactive) | 92.7% (inactive) | 4.87% (inactive) | 87.9% | 92.7% | -7.33% (inactive) | -4.92% (inactive)
7 | CC(C)Cn1c(N)c(C(=O)COC(=O)c2cc(-c3ccco3)nc3ccccc23)c(=O)n(C)c1=O | 78.5% | 80% (inactive) | 78.5% (inactive) | 66.8% (inactive) | 89.3% (inactive) | -1.72% (inactive) | 91.1% | 89.3% | -4.32% (inactive) | -6.67% (inactive)
8 | COCn1c(COc2ccccc2)nc2ccccc21 | 86.5% | 94% (inactive) | 86.5% (inactive) | 107% (inactive) | 82.6% (inactive) | -2.19% (inactive) | 84.8% | 82.6% | -9.32% (inactive) | -2.67% (inactive)
9 | COc1ccc(C)cc1NC(=O)c1nc2nc(C)cc(C)n2n1 | 86% | 76% (inactive) | 86% (inactive) | 73% (inactive) | 85.1% (inactive) | -1.54% (inactive) | 86.6% | 85.1% | -6.13% (inactive) | -1.11% (inactive)
10 | O=C(CCS(=O)(=O)c1cccc2nonc12)Nc1cccc2c1CCCC2 | 94.5% | 114% (inactive) | 94.5% (inactive) | 103% (inactive) | 95.5% (inactive) | 12% (inactive) | 83.5% | 95.5% | -6.44% (inactive) | -3.65% (inactive)
11 | CCOc1ccccc1C1NC(=O)NC(C)=C1C(=O)OC1CCCC1C (stereo not given) | 94.5% | 69% (inactive) | 94.5% (inactive) | 82.5% (inactive) | 78.1% (inactive) | 2.33% (inactive) | 75.8% | 78.1% | -1.73% (inactive) | 0.81% (inactive)
12 | C=CCSc1nnc(-c2ccccc2NC(C)=O)c(=O)[nH]1 | 106% | 105% (inactive) | 106% (inactive) | 105% (inactive) | 93% (inactive) | 9.55% (inactive) | 83.4% | 93% | -3.03% (inactive) | -0.36% (inactive)
13 | Cc1ccc(NC(=O)CSc2nnc(CSc3nc(C)cc(C)n3)n2Cc2ccco2)c(C)c1 | 88% | 96% (inactive) | 88% (inactive) | 96.9% (inactive) | 80.8% (inactive) | 16.1% (inactive) | 64.7% | 80.8% | 0.8% (inactive) | -6.72% (inactive)
14 | Cc1ccc(S(=O)(=O)Cc2ccc(C(=O)NCc3ccc4c(c3)OCO4)o2)cc1 | 98% | 84% (inactive) | 98% (inactive) | 84.7% (inactive) | 94.1% (inactive) | 6.79% (inactive) | 87.3% | 94.1% | -3.29% (inactive) | -4.76% (inactive)
15 | COC(=O)CNC(=O)c1c(C)cc(=O)oc1C | 89.5% | 104% (inactive) | 89.5% (inactive) | 90.3% (inactive) | 97.1% (inactive) | 5.65% (inactive) | 91.4% | 97.1% | -4.27% (inactive) | -8.55% (inactive)
16 | O=C(NC1CCCC1)c1c[nH]c2ccc(F)cc2c1=O | 97.5% | 90.5% (inactive) | 97.5% (inactive) | 92.6% (inactive) | 92% (inactive) | 9.81% (inactive) | 82.1% | 92% | -5.41% (inactive) | -3.67% (inactive)

Row | Compound | viability [1] | Her2 level [2] | viability [3] | viability [4] | viability [5] | differential viability (reversal) ([6]; H69AR cells + 2 uM doxorubicin) | viability [6, 9] | viability [6, 10] | inhibition [7] | inhibition [8]
17 | CCCCOc1ccc(-c2nnn(CC(=O)Nc3ncc(CC(=O)OCC)s3)n2)cc1 | 122% | 100% (inactive) | 122% (inactive) | 74.5% (inactive) | 84% (inactive) | -4.45% (inactive) | 88.4% | 84% | -7.11% (inactive) | -1.59% (inactive)
18 | CCOc1cc(NC(=O)c2ccco2)c(OCC)cc1NC(=O)Cc1cccc(OC)c1 | 107% | 99.5% (inactive) | 107% (inactive) | 61.2% (inactive) | 86.7% (inactive) | -0.055% (inactive) | 86.7% | 86.7% | 0.68% (inactive) | -6.39% (inactive)
19 | COc1ccc2c(c1)OC(O)(C(F)F)CC2=O (stereo not given) | 116% | 107% (inactive) | 116% (inactive) | 102% (inactive) | 93.5% (inactive) | 2.35% (inactive) | 91.2% | 93.5% | -1.04% (inactive) | -2% (inactive)
20 | COC(=O)c1sc(NC(=O)c2ccoc2C)nc1C | 110% | 118% (inactive) | 110% (inactive) | 61.8% (inactive) | 75.3% (inactive) | 2.44% (inactive) | 72.9% | 75.3% | -3.07% (inactive) | 8.06% (inactive)
21 | CCOc1ccc(-n2cc(C(=O)Nc3cccc(C)n3)c3cc(OC)c(OC)cc3c2=O)cc1 | 110% | 91% (inactive) | 110% (inactive) | 71.8% (inactive) | 64.4% (inactive) | -11.8% (inactive) | 76.2% | 64.4% | -5.47% (inactive) | 4.43% (inactive)
22 | COCCCN(C(C)=O)c1nc(-c2ccccc2)cs1 | 91% | 85.5% (inactive) | 91% (inactive) | 65.5% (inactive) | 94% (inactive) | 9.96% (inactive) | 84.1% | 94% | -7.81% (inactive) | -3.17% (inactive)
23 | CS(=O)(=O)Nc1ccc(S(=O)(=O)Nc2nccs2)cc1 | 97% | 90% (inactive) | 97% (inactive) | 116% (inactive) | 95.9% (inactive) | 3.66% (inactive) | 92.2% | 95.9% | -2.93% (inactive) | 1.31% (inactive)
24 | Cc1ccc(CNC(=O)COC(=O)c2c(C)noc2C)cc1 | 99% | 121% (inactive) | 99% (inactive) | 97.4% (inactive) | 92.8% (inactive) | 7.25% (inactive) | 85.6% | 92.8% | -4.03% (inactive) | -14.2% (inactive)
25 | CCCCn1nnc(NC(=O)Cc2ccc(Cl)cc2)n1 | 112% | 134% (inactive) | 112% (inactive) | 106% (inactive) | 90% (inactive) | 17.9% (inactive) | 72.1% | 90% | -3.9% (inactive) | -3.5% (inactive)
26 | CCn1cc(C(=O)N2CCCC2)c(=O)c2cc(S(=O)(=O)N3CCOCC3)ccc21 | 116% | 99% (inactive) | 116% (inactive) | 92.2% (inactive) | 99.5% (inactive) | 1.21% (inactive) | 98.3% | 99.5% | -5.92% (inactive) | -6.51% (inactive)
27 | CC(=O)N1CCc2cc(S(=O)(=O)NC(CC(C)C)C(=O)N3CCn4c3nc3ccccc34)ccc21 (stereo not given) | 88.5% | 87.5% (inactive) | 88.5% (inactive) | 92% (inactive) | 97.6% (inactive) | -3.44% (inactive) | 101% | 97.6% | -4.4% (inactive) | 1.8% (inactive)
28 | N#Cc1c(/N=C/c2cccs2)sc2c1CCCCC2 | 98.5% | 88.5% (inactive) | 98.5% (inactive) | 66.5% (inactive) | 90.3% (inactive) | 16.3% (inactive) | 73.9% | 90.3% | -5.33% (inactive) | 5.74% (inactive)
29 | CCc1ccc(C2CC(c3ccccc3)n3ncnc3N2)cc1 (stereo not given) | 80% | 86% (inactive) | 80% (inactive) | 83.1% (inactive) | 88.1% (inactive) | 3.85% (inactive) | 84.3% | 88.1% | 3.59% (inactive) | 0.67% (inactive)
30 | CCOC(=O)c1c(NC(=O)c2ccn(CC)n2)sc2c1CCCC2 | 88% | 70% (inactive) | 88% (inactive) | 75.5% (inactive) | 77.2% (inactive) | -15% (inactive) | 92.2% | 77.2% | -4.74% (inactive) | 1.67% (inactive)
31 | COC(=O)COc1ccc(S(=O)(=O)NCCC2=CCCCC2)cc1 | 99% | 83.5% (inactive) | 99% (inactive) | 10.6% (active) | 95% (inactive) | -3.67% (inactive) | 98.7% | 95% | 0% (inactive) | -1.13% (inactive)
